Experimental data reported in the EternaBench riboswitch data.

Test system: MS2 coat protein
Test: apparent Kd, MS2 coat protein; higher = weaker binding; RNA-MaP array; FMN 200 µM where present
Outline: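 Designs on Illumina sequencing-chip clusters, transcribed by stalled E. coli RNA polymerase, were exposed to SNAP-549-labelled MS2 coat protein in doubling steps from 0.7 or 1.5 nM up to 3 µM, without and then with constant ligand. The buffer held 100 mM Tris-HCl pH 7.5, 80 mM KCl, 4 mM MgCl2, BSA, DTT, yeast tRNA and Tween-20. Apparent Kd values are medians of filtered per-cluster binding-curve fits to green signal normalised to red-channel RNA signal and control-cluster median Fmax.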

[1] = designed as: ON switch for flavin mononucleotide, no ligand
[2] = ligand present: flavin mononucleotide, designed as: ON switch for flavin mononucleotide
[3] = designed as: OFF switch for flavin mononucleotide, no ligand
[4] = ligand present: flavin mononucleotide, designed as: OFF switch for flavin mononucleotide

Row | Sequence | apparent Kd [1] [nM] | apparent Kd [2] [nM] | apparent Kd [3] [nM] | apparent Kd [4] [nM]
1 | UACAUCAAUGAAGGAUAUCUAUAUCCAACAUGAGGAUCACCCAUGUUGAGGAUCACCCAUGUAAAGGAGAAGGUUAAUAUAACU | 37.7 | 29.7 |  | 
2 | ACAUACAUUCGAGGAUAUCGGUGAGAAAUCUUUCGAGAAGGCGAUUCAUGAUUUAUUAUCCUGGACAUGAGGAUCACCCAUGUA | 78.9 | 62.8 |  | 
3 | UUAGAAAGGUUAGGAUAUUAAUUAUUGUAUAGUAUGAUCUACAUGAGGAUCACCCAUGUUAAAUAUAAGAAGGAACGUUAGAUU |  |  | 57.1 | 54.8
4 | GUGUACAGAGGAUAUGCUUGAAUCUAGCGAAGCUAGGUUCGACAUGAGGAUCACCCAUGUAGAAGGCUGUACAC |  |  | 13.6 | 12.7
5 | GUUAAGUGAGGAUAUGGUGAGUAGUGCCAGAGCGCUGCUCACCAGAAGGCACAUGAGGAUCACCCAUGUAUAGC |  |  | 15.7 | 31.5
6 | CGAGUUUUUGAGAAGGCAUAUUAUAAUAGUGUCCAUGUUUACAUGAGGAUCACCCAUGUUUAGUAUGAGGAUAUCAGUAUGUCG |  |  | 8.01 | 11.1
7 | GUAGCUACAUGAGGAUCACCCAUGUAGGAUAUCGCUAUUGUAAUCAUGUUACAUGAUUACAAUAGCGAGAAGGACGUGAGCUAC |  |  | 8.39 | 8.7
8 | GCCAGGAUGUGAGGAUAUGCUGAGGAUAACUCAGCAGAAGGCACAUGAGGAUCACCCAUGUAAACCUAUAAUAAAUACCCUGGC |  |  | 12.1 | 24.4
9 | UGUUUUUUGGGAGGAUAUGUAAAUUUAAACAUGAGGAUCACCCAUGUGGAUCACCCAUGUAGAUAAUAGAAGGCCCUUUUUUUU |  |  | 55.3 | 36.5
10 | AUAUAAAUAUAGGAUAUCGAAUUUAUUAAUUAUCGAGAAGGAUAAACAUGAGGAUCACCCAUGUGGUAUCAUGG |  |  | 366 | 336
11 | UUAUAUAGAGUGAGGAUAUGCUGGUCCUUGGAUCAGCAGAAGGCACAUGAGGAUCACCCAUGUAAAAUAAUAUU |  |  | 24.2 | 41.1
12 | ACAUGAGGAUCACCCAUGUUCACAUAGGAUAUUGAUUAUAUUGGUUUUAGAAUAGUAAUUAACCUCAAGAAGGAUGCCUGAUCU | 12.5 | 10.9 |  | 
13 | UCGAUCGUAUGAGGAUAUGGUACACAAAGUGUACCAGAAGGCAUGUCAAUAGACAUGAGGAUCACCCAUGUAUUAUCGAUCGAA | 361 | 51.7 |  | 
14 | AAAACUGAAGGAUAUGCCAGGGUGAGAGCUGGUGACGUUUAACAUGAGGAUCACCCAUGUAGAAGGUCAAAACA |  |  | 15.3 | 17
15 | UGUUGUUCAGGAUAUGGUGUGUUAUACAUGAGGAUCACCCAUGUGGGUCCUGGUUUGGCGUCAGAAGGGAAUGUUG |  |  | 539 | 396
16 | ACAUGCCUGUCGAUGCUCGACAUGAGGAUCACCCAUGUACAGCAGGAUAUGCAGAACUAACUCGUGCAGAAGGGCUGUACCUAA |  |  | 90.8 | 226
17 | CUCGAGUUAGGAUAUCGAACGUAACAAGCGGGAACUCCCGCCGAGAAGGAACAUGAGGAUCACCCAUGUGAAAA |  |  | 23.2 | 22.2
18 | GAAUAGAAAGAUUAAUAUGAUUACAUGAGGAUCACCCAUGUAUAGGAUAUCGACGUCAAUGACGUCGAGAAGGAUACAUAAUAA |  |  | 14.5 | 26.1
19 | AAUUUACAGGUAGGAUAUACAUGAGGAUCACCCAUGUAAUCAUAUGAUAUUUUUUUUGUAUGAGUGUAGAAGGACCAAAUAAAA |  |  | 9.75 | 8.48
20 | UGUUAUUAGACAGGAUAUUGAAUGUUAAGUAUUAACAUGAGGAUCACCCAUGUAUUUGAUUGGUACAAGAAGGGUCAUGUUCCU | 431 | 649 |  | 
21 | AUAAUGUAAGGAUAUCAGUCGACUAGCUUCGGCUAGUCGACUGAGAAGGUACAUGAGGAUCACCCAUGUGUUUC |  |  | 37.7 | 209
22 | CCUCUACAUGAGGAUCACCCAUGUGAGGAUAUGCGAGGCGCACUCGAUGAGCGCGCCGGUAGAAGGCAUGUGGU |  |  | 24 | 55
23 | UAUUUUAACUAAGGAUAUCUAUAUUAUGUUGAAACAUGAGGAUCACCCAUGUUCAUGAUAUUAUAGGAGAAGGUAGAUGAAUAA | 6.59 | 5.44 |  | 
24 | AAAUAACCUAGCAAAAUUUCCUCACAUGAGGAUCACCCAUGUAGAAGGCUGUCCUAAAAUAGGACAGAGGAUAUACAUGCUAGG |  |  | 10.6 | 171

Row | Sequence | apparent Kd [1] [nM] | apparent Kd [2] [nM] | apparent Kd [3] [nM] | apparent Kd [4] [nM]
25 | UGCCAGUUAGGAUAUGCACGCGCCGGUGACCUGCUACGGCUACAUGAGGAUCACCCAUGUAGAAGGAACUGGGC |  |  | 19.6 | 20.2
26 | UUAUUAUAUGUAGGAUAUGCAUAUUAUUAUUGUGCAGAAGGACAUGAGGAUCACCCAUGUAUAUUAUUAUUAUAUAUUAUAUGU |  |  | 25.7 | 30.2
27 | UGUAUGGACAGAGGAUAUACGGAUAGGAUCUACUAUCUUUCUCAAAUAACAUGAGGAUCACCCAUGUAGAAGGCUGUCCAUACU |  |  | 22.4 | 136
28 | UGGGUUGUUGUGAGGAUAUACUGUUUGUUUUGUUUGUAGAAGGUACAUGAGGAUCACCCAUGUUGGUUGUGGUU |  |  | 262 | 228
29 | UCCAAAUCGUAGAAGGGUGACAUGAGGAUCACCCAUGUGCAGCGGCCGUGAACGGCCACGCUGCCACAGGAUAUACGAUGGAGU | 48.4 | 74 |  | 
30 | CCGUCCCGGCUGCAGCUCGGUAACAUGAGGAUCACCCAUGUCAAGGAUAUAACCAUACUCGAUCGUUAGAAGGUGACAGGGUCC |  |  | 175 | 107
31 | UUGUGGGAGCAGGAUAUCUUAUUUUGGUUUUGUGGAGAAGGGCUGACAUGAGGAUCACCCAUGUGGUCCUAGAU |  |  | 21.7 | 36.5
32 | UGGUCAUCAUCAGGAUAUUAACAUGGGCUACAUUAAGAAGGGAUAGUGAGAUACGAACUGAAACAUGAGGAUCACCCAUGUUGU | 105 | 51.9 |  | 
33 | UAGAUGGGAGGAUAUACGUAUAUGCAGGUUCGUGUGGUGCUACAUGAGGAUCACCCAUGUAGAAGGCCCGUCUU |  |  |  | 38.6
34 | UAUAUGUCAGGAUAUCGAUUGGAAUGGAAUUCGGUUCUGGUUGAGAAGGGACAUGAGGAUCACCCAUGUUUUUC |  |  | 27.6 | 84.4
35 | GUUAAACAUGAGGAUCACCCAUGUAAGGAUAUGCUGCGGUAGAGAUGAAGUGAAUGCAGCAGAAGGUACAAUUG |  |  | 124 | 109
36 | GAGUCUCUAUUAGAACCGAUACGAACAUGAGGAUCACCCAUGUAGGAUAUGCUAAAAGUUGUGUUGCAGAAGGACAUUUAUCGC |  |  | 11.1 | 10.9
37 | UGUCCUUGAGGCUCGGACGUGUCGCCAGAAGGCAAUUUCUGACAUGAGGAUCACCCAUGUCCAAUUGAGGAUAUGGCUGCGUUG | 17.3 | 5.56 |  | 
38 | GUACGUGGACAGAAGGUGACAUGAGGAUCACCCAUGUUAGCUCGGGUACGAGCGAUCCGCGUGAUUGAGGAUAUGUCUGCGGGC |  |  | 39.7 | 59
39 | AUACCACGAGGAUAUCGUCUAUAAUACAUGAGGAUCACCCAUGUUAUAUCUGUAAUGUUUCGAGAAGGCGUGUGUU |  |  | 18.9 | 14.6
40 | AUUAUGCAGCAGGAUAUCGAUCCGCGGUAUGAUCGAGAAGGGCUGACAUGAGGAUCACCCAUGUGCGUCCUAGG |  |  | 39.8 | 147
41 | UGGAUCAUGGGAGGAUAUCCUCAAGAGACAUGAGGAUCACCCAUGUAUUAUAUGCCUCAUGGCAUGGAGAAGGCCCAUGAUCCU | 176 | 161 |  | 
42 | AGCUUCGGUGUCAGGAUAUGGGAAAGGGAACUUACCCAGAAGGGACAUGAGGAUCACCCAUGUGGCUUGACAUG |  |  | 45.3 | 109
43 | GAGUGGUGGAGAGGAUAUGCAUUGUUAUUCACUGUAGAAGGUUCUAACAUGAGGAUCACCCAUGUAGGACUAUUCCUGUGUUUU | 13.5 | 11.1 |  | 
44 | GAAGCCUGAGAGAAGGGCCACAUGAGGAUCACCCAUGUGUGCUCUCCUGUGGCAGGAUAUCUAUGGGCUGACUGGCUAAUCCAU |  |  | 6.84 | 4.6
45 | CGUCGUCUACGACGCACAUGAGGAUCACCCAUGUGGCAGACACAGGAUAUCCGUUGGAAUGUCCAGGAGAAGGGUGAUCGCAUA | 38.6 | 77.5 |  | 
46 | GCUCGUGGACAGAAGGCGACAUGAGGAUCACCCAUGUUGGCUCGGGUAUGACCAAUCCGCAUGAUCGAGGAUAUGUCUGCGGGC |  |  | 419 | 19.2
47 | UAGAAGUCAGGAUAUGCUGCUCGUCACUUGCGUGAUGAGUAGCAGAAGGGACAUGAGGAUCACCCAUGUAAAGC |  |  | 48.8 | 54.3
48 | CGUGCUAUGUAGAAGGCAGAUCUGAUUCAGAUCUGAGGAUAUACAUGAGGAUCACCCAUGUUAUGCACCAGCACGAGAGUGCAG |  |  | 7.18 | 14.4
